Results reported in the EternaBench riboswitch data.

System: MS2 coat protein
Assay: apparent Kd, MS2 coat protein; higher = weaker binding; RNA-MaP array; FMN 200 µM where present
How it was run: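 The apparent Kd is the median of filtered binding-curve fits, one per cluster, to green signal normalised to red-channel RNA signal and control-cluster median Fmax. The clusters were on Illumina sequencing chips, and stalled E. coli RNA polymerase had transcribed the designs on them. Titration used SNAP-549-labelled MS2 coat protein from 0.7 or 1.5 nM, doubling to 3 µM, without and then with constant ligand, in 100 mM Tris-HCl pH 7.5, 80 mM KCl, 4 mM MgCl2, BSA, DTT, yeast tRNA and Tween-20.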

[1] = designed as: ON switch for flavin mononucleotide, no ligand
[2] = ligand present: flavin mononucleotide, designed as: ON switch for flavin mononucleotide
[3] = designed as: OFF switch for flavin mononucleotide, no ligand
[4] = ligand present: flavin mononucleotide, designed as: OFF switch for flavin mononucleotide

**Q.** For “GAACGUGACAUGAGGAUCACCCAUGUUGCCUUGGCCAGGUCGUAGGAUAUCCUGUUGAUUAAUUUGGAGAAGGGCGACUGGGAG”, which “apparent Kd” value [1] is on record?
**A.** 33.5 nM

**Q.** And the “apparent Kd” value [2]?
**A.** 12.9 nM

**Q.** “GAAGCACAUGAGGAUCACCCAUGUGAGGAUAUCCGUCUGGUCCGGCCGGGCCAGUACCGGAGAAGGCGCGUCGA” was tested. Which “apparent Kd” value [3] did it give?
**A.** 34.7 nM

**Q.** And the “apparent Kd” value [4]?
**A.** 29.7 nM

**Q.** For “GAAGCACGCAUUAACAUGAGGAUCACCCAUGUCAAAAGACGUGAGGAUAUGGAUCUGAAGAAGAUCCAGAAGGCACCGUGCUAA”, which “apparent Kd” value [1] is on record?
**A.** 8.41 nM

**Q.** And the “apparent Kd” value [2]?
**A.** 5.3 nM

**Q.** How did the “apparent Kd” value [1] turn out when “GAAGCAGAUCAGAAGGACAACGUAGUUUCUGGCUUGGUGGCCCUCGUUUGUAGGAUAUGAUCUAACAUGAGGAUCACCCAUGUG” was run?
**A.** 53.2 nM

**Q.** What about the “apparent Kd” value [2] of the same sequence?
**A.** 11.7 nM

**Q.** What does the source list for “GAAUAAUUGAUCCAAUUUUACAACAUGAGGAUCACCCAUGUGCAGGAUAUCGUGAAAGUUAAAUACGAGAAGGGCAAGAACUGU”?
**A.** apparent Kd [3]: 220 nM; apparent Kd [4]: 344 nM

**Q.** What does the source list for “GAAUUAAUGAUCCAAUUUUACAACAUGAGGAUCACCCAUGUGCAGGAUAUCGUGUGUUUUAUAUUCGAGAAGGGCAAAUACAUU”?
**A.** apparent Kd [3]: 161 nM; apparent Kd [4]: 287 nM

**Q.** For “GAAUUACAUGAGGAUCACCCAUGUGAGGAUAUCGAUGUAACUAGCAGCGUGCGGGACUCGAGAAGGCACUUGGA”, which “apparent Kd” value [3] is on record?
**A.** 39.1 nM

**Q.** What about the “apparent Kd” value [4] of the same sequence?
**A.** 67.5 nM

**Q.** What does the source list for “GAAUUCGCAUGAGGAUAUGCACUCAUUUCAUGUGCAGAAGGUAUAACAUUAGACAUGAGGAUCACCCAUGUAUUGGUCAUUAAC”?
**A.** apparent Kd [1]: 13.7 nM; apparent Kd [2]: 12.1 nM

**Q.** Which results are given for “GACAAUCUAUCUGAGGAUAUCAUGAAAAAAACAUGAGGAUCACCCAUGUGCAGGAAAACUGCAUAUGAGAAGGCAGAUAGAUUGC”?
**A.** apparent Kd [1]: 678 nM; apparent Kd [2]: 27.4 nM

**Q.** Which “apparent Kd” value [1] does the source give for “GACAUACAUGAGGAUCACCCAUGUUCAGGCGGACAAGGAUAUGUGUGGAAACCAUACUAUACAGAAGGUGUCUGUC” here?
**A.** 24.8 nM

**Q.** What about the “apparent Kd” value [2] of the same sequence?
**A.** 17.3 nM

**Q.** Which results are given for “GACAUGAGGAUCACCCAUGUCCCUCCAGAAGGCUGGCGCGCGAAACCUAAAUCAGUUCCGGGCACAGAGGAUAUGGGCGGUUGG”?
**A.** apparent Kd [1]: 164 nM; apparent Kd [2]: 34.3 nM

**Q.** Which results are given for “GACAUGAGGAUCACCCAUGUCCGGGCCAAGAGAAGAAAUACCAGAAGGACCGGCAGAAAUGUGCGGUAGGAUAUGGGAUUCGUG”?
**A.** apparent Kd [1]: 36.4 nM; apparent Kd [2]: 9.15 nM

**Q.** With “GACAUGGUCUAGAAGGCCUAUCUAUUUAAGUACGAUUUAGAACAGCAUAGGAGGAUAUGGCUAACAUGAGGAUCACCCAUGUUC” as the sequence, how does the “apparent Kd” value [1] read?
**A.** 49 nM

**Q.** And the “apparent Kd” value [2]?
**A.** 23.3 nM

**Q.** Which results are given for “GACCAGGCAGGAUAUACAUGAGGAUCACCCAUGUGUCUGCGUUGGGCACGUGAACACGGUAGAAGGGCCUUGAC”?
**A.** apparent Kd [3]: 12.2 nM; apparent Kd [4]: 22.9 nM

**Q.** With “GACCGUCACAGUUACCGGUUGAACGAGGAUAUGAUUACUGGGCCUGCACAUGAGGAUCACCCAUGUCAGAAGGCGUUCAGUCCC” as the sequence, how does the “apparent Kd” value [3] read?
**A.** 5.86 nM

**Q.** What about the “apparent Kd” value [4] of the same sequence?
**A.** 18.9 nM

**Q.** How did the “apparent Kd” value [3] turn out when “GACCUCCCUGUAAGGAUAUCCGUGCAUCAAAGCAAGGAGAAGGUACAUGAGGAUCACCCAUGUCACCCGCGUUA” was run?
**A.** 14.7 nM

**Q.** And the “apparent Kd” value [4]?
**A.** 21 nM

**Q.** What does the source list for “GACGAGGGAGGAUAUGCACGAGGGAUAUCUGACAUGCCUAUACAUGAGGAUCACCCAUGUAGAAGGCCCAGAUA”?
**A.** apparent Kd [3]: 10.6 nM; apparent Kd [4]: 13.1 nM

**Q.** With “GACUGAUUGUAGAAGGUACUUAAUACUCAUGUAACAUGAGGAUCACCCAUGUAUCACCCAUAUUGUAAGGAUAUACAUAUCUCA” as the sequence, how does the “apparent Kd” value [1] read?
**A.** 337 nM

**Q.** What about the “apparent Kd” value [2] of the same sequence?
**A.** 167 nM

**Q.** Which “apparent Kd” value [1] does the source give for “GACUUGCGCACAGGAUAUCCACGUAGCGGACGUGGAGAAGGGUGACAUGAGGAUCACCCAUGUACGUAAGUCUGGAUCACUUCC” here?
**A.** 48.3 nM

**Q.** What about the “apparent Kd” value [2] of the same sequence?
**A.** 21.8 nM

**Q.** For “GACUUGUCAGGAUAUCUUACAUAAACAUCGUAGUUACAAUUGGAGAAGGGACAUGAGGAUCACCCAUGUUUGGC”, which “apparent Kd” value [3] is on record?
**A.** 28 nM

**Q.** What about the “apparent Kd” value [4] of the same sequence?
**A.** 25.4 nM

**Q.** How did the “apparent Kd” value [3] turn out when “GACUUGUUAGGAUAUCUUACAUUUGCAUCAUAGCAACCAUUGGAGAAGGGACAUGAGGAUCACCCAUGUUUGGA” was run?
**A.** 31.6 nM

**Q.** What about the “apparent Kd” value [4] of the same sequence?
**A.** 31 nM

**Q.** Which “apparent Kd” value [3] does the source give for “GAGACUACCGAGAAGGGCAUAUUAAGACUCUUCGUACUACGCCUAGACAUGAGGAUCACCCAUGUGCAGGAUAUCGAGCGGCUC” here?
**A.** 6.38 nM

**Q.** And the “apparent Kd” value [4]?
**A.** 6.05 nM

**Q.** “GAGAGAGGGUGAGGAUAUUUAGUGAUAAUGAUAAAAGAAGGCACAGACAUGAGGAUCACCCAUGUGGGAAUAAUCCAGAGAGAG” was tested. Which “apparent Kd” value [1] did it give?
**A.** 305 nM

**Q.** What about the “apparent Kd” value [2] of the same sequence?
**A.** 288 nM

**Q.** Which “apparent Kd” value [3] does the source give for “GAGCGAAAGCUCAAUGUCGAUAGCAGAAGGACAUGAAAAUACAUGAAAACAUGAGGAUCACCCAUGUAGGAUAUGCUAUCGACU” here?
**A.** 8.75 nM

**Q.** And the “apparent Kd” value [4]?
**A.** 89.4 nM

**Q.** With “GAGCGAAAGCUCAAUGUCGAUAGCAGAAGGACGUGAAAACAUGAAAACACAUGAGGAUCACCCAUGUAGGAUAUGCUAUCGACU” as the sequence, how does the “apparent Kd” value [3] read?
**A.** 11.2 nM

**Q.** And the “apparent Kd” value [4]?
**A.** 27.6 nM

**Q.** Which “apparent Kd” value [3] does the source give for “GAGGUAUUCGUAGGAUAUCCGUCGCCACCGUGUGGAGAAGGACGAACAUGAGGAUCACCCAUGUAUCAUGGUGUGGACGCUUUC” here?
**A.** 71.5 nM

**Q.** And the “apparent Kd” value [4]?
**A.** 82.8 nM

**Q.** What does the source list for “GAGUAGAUCCGAGGAUAUACAAUCCGGAAACGGUACAUGAGGAUCACCCAUGUAGAAGGCGGAUCUACAGGUACUAAAGUACCC”?
**A.** apparent Kd [3]: 5.73 nM; apparent Kd [4]: 8.11 nM

**Q.** With “GAGUAGAUCCGAGGAUAUACAAUCCGGAAACGGUACAUGAGGAUCACCCAUGUAGAAGGCGGAUCUACAGGUACUAAAGUACCU” as the sequence, how does the “apparent Kd” value [4] read?
**A.** 7.89 nM
